The values that follow come from ChEMBL document CHEMBL4396931, “Fluorescent analogs of peptoid-based HDAC inhibitors: Synthesis, biological activity and cellular uptake kinetics” (Bioorg Med Chem, 2019).

One data set relates to OE19. Nature of the data set: Antiproliferative activity against human OE19 cells assessed as reduction in cell viability incubated for 72 hrs by presto blue assay. It is filed as functional. In a few lines:
(§1)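 3500 cells per well seeded and grown 24 h, then exposed to compound for 72 h. Viability read with PrestoBlue reagent per manufacturer's protocol, and GI50 taken from this.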

A further data set has as its system OE33. Nature of the data set: Antiproliferative activity against human OE33 cells assessed as reduction in cell viability incubated for 72 hrs by presto blue assay. In kind it is functional. The method in brief:
as §1

Data set [1] has as its target T1, Protein deacetylase HDAC6 (Homo sapiens, UniProt Q9UBN7).
T1 sequence (Q9UBN7 whole entry): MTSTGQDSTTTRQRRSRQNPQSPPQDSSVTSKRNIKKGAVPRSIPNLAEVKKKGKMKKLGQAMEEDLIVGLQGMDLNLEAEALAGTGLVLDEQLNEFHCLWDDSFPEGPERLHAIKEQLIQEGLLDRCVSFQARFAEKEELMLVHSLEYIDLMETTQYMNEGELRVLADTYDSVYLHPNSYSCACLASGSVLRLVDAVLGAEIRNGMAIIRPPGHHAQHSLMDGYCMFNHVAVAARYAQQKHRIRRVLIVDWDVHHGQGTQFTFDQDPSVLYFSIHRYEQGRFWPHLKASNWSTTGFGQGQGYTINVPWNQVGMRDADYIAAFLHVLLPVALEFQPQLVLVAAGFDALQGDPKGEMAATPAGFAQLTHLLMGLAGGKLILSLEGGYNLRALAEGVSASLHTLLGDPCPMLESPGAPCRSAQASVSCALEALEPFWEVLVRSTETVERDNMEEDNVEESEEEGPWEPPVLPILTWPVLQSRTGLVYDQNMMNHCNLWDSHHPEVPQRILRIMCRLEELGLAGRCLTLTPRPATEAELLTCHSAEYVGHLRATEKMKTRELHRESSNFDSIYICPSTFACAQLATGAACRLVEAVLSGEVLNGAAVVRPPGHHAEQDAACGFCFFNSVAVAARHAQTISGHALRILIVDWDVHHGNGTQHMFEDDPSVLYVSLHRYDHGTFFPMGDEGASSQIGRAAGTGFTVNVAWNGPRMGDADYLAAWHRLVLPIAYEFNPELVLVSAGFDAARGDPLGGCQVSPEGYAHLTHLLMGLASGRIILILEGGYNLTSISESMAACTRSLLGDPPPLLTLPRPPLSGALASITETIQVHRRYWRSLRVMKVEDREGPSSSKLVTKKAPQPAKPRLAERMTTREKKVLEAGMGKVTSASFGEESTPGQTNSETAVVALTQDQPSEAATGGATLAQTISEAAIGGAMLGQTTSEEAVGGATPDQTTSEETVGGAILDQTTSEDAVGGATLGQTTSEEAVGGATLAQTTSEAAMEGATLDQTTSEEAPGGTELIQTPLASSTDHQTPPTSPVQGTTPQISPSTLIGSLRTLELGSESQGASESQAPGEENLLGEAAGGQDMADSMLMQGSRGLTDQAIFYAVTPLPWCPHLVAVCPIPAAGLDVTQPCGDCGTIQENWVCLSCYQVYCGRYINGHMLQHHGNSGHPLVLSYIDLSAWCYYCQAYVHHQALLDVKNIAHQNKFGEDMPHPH
Nature of the data set: Inhibition of recombinant human full length C-terminal GST-tagged HDAC6 expressed in baculovirus infected Sf9 cells using ZMAL as substrate incubated for 90 mins by fluorometric method.

Data set [2] in a line: Drug uptake in human OE19 cells assessed as cytoplasmic retention at 1.25 uM measured after 30 mins by RFP-tagged histone H2B staining based confocal microscopy. In kind it is ADME, cell-based. The note with it: oe19, 0.5 h. The method in brief: (§2)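 Cells transfected with cDNA for histone H2B–RFP (DNA:reagent 1:1), then incubated 30 min with 1.25 µM compound. Imaged by confocal microscopy with 63× objective and 405 nm excitation.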

Data set [3] deals with Histone deacetylase 3/Nuclear receptor corepressor 2 (HDAC3/NCoR2) (Homo sapiens, UniProt O15379). Nature of the data set: Inhibition of recombinant human C-terminal GST/His-tagged HDAC3 (1 to 428 residues) co-expressed with human N-terminal GST-tagged NCOR2 (395 to 489 residues) in baculovirus infected Sf9 cells using ZMAL as substrate incubated for 90 mins by fluorometric method.
Sequence of Histone deacetylase 3/Nuclear receptor corepressor 2 (HDAC3/NCoR2) (O15379 whole entry, the tested form may be a part): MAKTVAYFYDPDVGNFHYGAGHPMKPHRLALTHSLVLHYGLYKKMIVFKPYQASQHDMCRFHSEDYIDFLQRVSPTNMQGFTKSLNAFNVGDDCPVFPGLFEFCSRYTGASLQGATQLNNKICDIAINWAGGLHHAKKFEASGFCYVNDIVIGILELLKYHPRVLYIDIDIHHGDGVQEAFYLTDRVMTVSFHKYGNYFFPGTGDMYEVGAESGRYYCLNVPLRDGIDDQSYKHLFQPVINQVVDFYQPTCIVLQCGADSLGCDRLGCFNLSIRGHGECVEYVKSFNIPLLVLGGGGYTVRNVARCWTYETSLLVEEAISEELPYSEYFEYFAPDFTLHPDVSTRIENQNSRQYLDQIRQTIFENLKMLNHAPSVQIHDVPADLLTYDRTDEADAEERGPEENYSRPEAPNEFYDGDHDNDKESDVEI
Sequence of Histone deacetylase 3/Nuclear receptor corepressor 2 (HDAC3/NCoR2) (Q9Y618 whole entry, further chain, the tested form may be a part): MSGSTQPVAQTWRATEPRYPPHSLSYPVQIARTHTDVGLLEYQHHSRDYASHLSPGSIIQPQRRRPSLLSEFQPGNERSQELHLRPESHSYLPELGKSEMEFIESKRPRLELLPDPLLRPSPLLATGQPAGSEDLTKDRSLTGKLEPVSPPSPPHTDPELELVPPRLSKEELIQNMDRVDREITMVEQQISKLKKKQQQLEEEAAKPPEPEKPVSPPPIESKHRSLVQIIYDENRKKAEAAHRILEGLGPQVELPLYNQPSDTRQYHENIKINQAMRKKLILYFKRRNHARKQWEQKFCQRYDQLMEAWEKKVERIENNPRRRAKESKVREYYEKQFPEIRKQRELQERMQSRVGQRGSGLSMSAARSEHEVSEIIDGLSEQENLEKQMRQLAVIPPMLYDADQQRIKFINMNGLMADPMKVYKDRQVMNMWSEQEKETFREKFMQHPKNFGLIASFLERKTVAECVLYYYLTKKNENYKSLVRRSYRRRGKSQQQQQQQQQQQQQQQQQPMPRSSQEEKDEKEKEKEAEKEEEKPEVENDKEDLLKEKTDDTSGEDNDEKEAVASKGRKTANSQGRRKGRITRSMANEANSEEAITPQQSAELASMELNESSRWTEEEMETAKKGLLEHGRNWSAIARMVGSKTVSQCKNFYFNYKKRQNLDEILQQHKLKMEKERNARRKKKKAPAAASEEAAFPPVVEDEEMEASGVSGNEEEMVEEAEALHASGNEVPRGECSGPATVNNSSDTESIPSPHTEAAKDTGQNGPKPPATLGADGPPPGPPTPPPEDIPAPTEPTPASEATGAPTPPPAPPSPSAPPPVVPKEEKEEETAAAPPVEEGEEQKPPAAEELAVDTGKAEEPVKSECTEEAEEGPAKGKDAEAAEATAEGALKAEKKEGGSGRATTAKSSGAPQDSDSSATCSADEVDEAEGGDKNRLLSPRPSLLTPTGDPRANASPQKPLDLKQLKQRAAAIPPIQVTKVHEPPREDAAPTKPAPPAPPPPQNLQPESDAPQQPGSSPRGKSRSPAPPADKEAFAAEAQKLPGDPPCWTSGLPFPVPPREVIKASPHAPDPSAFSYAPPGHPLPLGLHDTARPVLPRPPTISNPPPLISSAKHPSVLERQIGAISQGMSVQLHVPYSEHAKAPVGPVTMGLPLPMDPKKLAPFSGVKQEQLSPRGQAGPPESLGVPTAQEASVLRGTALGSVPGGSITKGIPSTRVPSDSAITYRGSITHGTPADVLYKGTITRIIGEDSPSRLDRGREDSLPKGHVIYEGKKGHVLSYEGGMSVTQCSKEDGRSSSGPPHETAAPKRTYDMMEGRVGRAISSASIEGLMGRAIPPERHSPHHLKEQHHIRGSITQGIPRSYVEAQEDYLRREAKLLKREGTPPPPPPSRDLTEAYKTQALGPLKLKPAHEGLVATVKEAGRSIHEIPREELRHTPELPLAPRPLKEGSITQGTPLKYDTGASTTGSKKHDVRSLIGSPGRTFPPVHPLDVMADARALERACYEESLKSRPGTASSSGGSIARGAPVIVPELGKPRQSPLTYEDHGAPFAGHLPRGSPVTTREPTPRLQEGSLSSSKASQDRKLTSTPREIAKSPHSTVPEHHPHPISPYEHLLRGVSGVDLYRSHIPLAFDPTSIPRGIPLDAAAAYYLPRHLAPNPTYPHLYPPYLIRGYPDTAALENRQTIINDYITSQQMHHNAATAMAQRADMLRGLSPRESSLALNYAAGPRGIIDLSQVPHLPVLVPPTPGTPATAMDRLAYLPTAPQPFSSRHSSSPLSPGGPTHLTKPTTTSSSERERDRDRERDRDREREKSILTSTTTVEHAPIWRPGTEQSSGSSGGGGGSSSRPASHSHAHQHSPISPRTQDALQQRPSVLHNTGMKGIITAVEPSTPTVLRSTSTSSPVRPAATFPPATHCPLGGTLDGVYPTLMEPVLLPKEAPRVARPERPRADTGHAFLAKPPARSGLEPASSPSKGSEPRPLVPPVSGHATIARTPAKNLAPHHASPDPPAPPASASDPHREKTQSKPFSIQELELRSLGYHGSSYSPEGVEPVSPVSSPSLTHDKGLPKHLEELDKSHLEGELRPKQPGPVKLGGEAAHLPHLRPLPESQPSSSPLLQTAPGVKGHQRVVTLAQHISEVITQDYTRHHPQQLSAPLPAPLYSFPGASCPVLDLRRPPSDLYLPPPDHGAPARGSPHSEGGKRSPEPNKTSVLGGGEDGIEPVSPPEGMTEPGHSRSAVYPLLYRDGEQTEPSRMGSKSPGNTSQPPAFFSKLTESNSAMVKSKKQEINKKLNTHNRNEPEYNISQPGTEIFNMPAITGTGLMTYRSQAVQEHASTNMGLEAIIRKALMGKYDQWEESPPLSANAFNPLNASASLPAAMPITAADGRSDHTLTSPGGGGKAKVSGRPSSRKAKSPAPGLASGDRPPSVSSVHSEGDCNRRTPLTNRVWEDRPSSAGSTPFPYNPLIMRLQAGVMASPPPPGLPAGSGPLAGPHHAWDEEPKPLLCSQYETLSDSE

Data set [4] is described as follows: Drug uptake in human OE19 cells assessed as increase in fluorescence intensity at 1.25 uM measured for every 10 sec for 30 mins by fluorescence based assay. In kind it is ADME, cell-based. The note with it: oe19, 0.5 h. In a few lines: (§3)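 Cells exposed to 1.25 µM compound, fluorescence recorded at Ex 370 nm / Em 530 nm every 10 s for 30 min on an epifluorescence microscope (40× objective). Treatment started 1 min before recording. Representative images taken at 15 min.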

Data set [5] in a line: Drug uptake in human OE19 cells assessed as increase in fluorescence intensity at 1.25 uM measured after 15 mins by microscopic method. The note with it: oe19, 0.25 h. In kind it is ADME, cell-based. In a few lines: as §3
Data set [6] concerns the target T2, Histone deacetylase (Homo sapiens) (UniProt Q13547+O15379+Q9UBN7+Q92769+Q9UQL6+Q8WUI4+Q9BY41+Q96DB2+P56524+Q9UKV0+Q969S8). Nature of the data set: Inhibition of HDAC in human OE33 cells assessed as increase in histone H3 acetylation at 2.25 uM incubated for 48 hrs by Western blot analysis. It is filed as cell-based. The method in brief: (§4)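 500,000 OE33 or 750,000 OE19 cells treated 48 h. Histones isolated, 5 µg nuclear extract run on 15% SDS-PAGE and blotted. Probed overnight at 4 °C with anti-acetyl-histone H3 (Lys9) and anti-histone H3, compared with untreated controls.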
On the technique in general: In western blotting, separated proteins are transferred to a membrane and probed.

The target of a further data set is Histone deacetylase 2 (Homo sapiens, UniProt Q92769). Nature of the data set: Inhibition of recombinant human full length C-terminal Flag-tagged HDAC2 expressed in baculovirus infected Sf9 cells using ZMAL as substrate incubated for 90 mins by fluorometric method. In kind it is cell-based.
Sequence of Histone deacetylase 2 (Q92769 whole entry): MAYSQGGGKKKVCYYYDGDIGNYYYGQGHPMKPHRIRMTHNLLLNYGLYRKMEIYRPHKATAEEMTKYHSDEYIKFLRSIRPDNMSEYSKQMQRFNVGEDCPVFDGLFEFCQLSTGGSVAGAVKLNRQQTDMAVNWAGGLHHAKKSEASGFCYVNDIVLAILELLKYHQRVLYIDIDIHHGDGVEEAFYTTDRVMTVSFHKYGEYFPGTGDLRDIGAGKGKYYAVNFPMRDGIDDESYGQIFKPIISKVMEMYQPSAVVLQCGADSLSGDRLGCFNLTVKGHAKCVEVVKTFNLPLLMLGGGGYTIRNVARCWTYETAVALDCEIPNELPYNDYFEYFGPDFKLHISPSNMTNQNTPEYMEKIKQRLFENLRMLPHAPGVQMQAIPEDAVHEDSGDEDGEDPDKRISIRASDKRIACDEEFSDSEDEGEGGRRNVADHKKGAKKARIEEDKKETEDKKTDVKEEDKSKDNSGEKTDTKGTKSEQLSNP
Data set [7] can be described thus: Drug uptake in human OE33 cells assessed as cytoplasmic retention at 1.25 uM measured after 30 mins by RFP-tagged histone H2B staining based confocal microscopy. The note with it: oe33, 0.5 h. In kind it is ADME, cell-based. In a few lines: as §2
A further data set has as its target Histone deacetylase 1 (Homo sapiens, UniProt Q13547). Nature of the data set: Inhibition of recombinant human full length C-terminal Flag/His-tagged HDAC1 expressed in baculovirus infected Sf9 cells using ZMAL as substrate incubated for 90 mins by fluorometric method.
Data set [8] addresses T2, Histone deacetylase (Homo sapiens). Nature of the data set: Inhibition of HDAC in human OE19 cells assessed as increase in histone H3 acetylation at 2.25 uM incubated for 48 hrs by Western blot analysis. It is filed as cell-based. The method in brief:
as §4

Data set [9] in a line: Drug uptake in human OE19 cells assessed as cytoplasmic retention at 1.25 uM measured after 30 mins by RFP-tagged histone H2B staining based confocal microscopy. The note with it: oe19, 30 min.
A short description of data set [10]: Drug uptake in human OE33 cells assessed as increase in fluorescence intensity at 1.25 uM measured for every 10 sec for 30 mins by fluorescence based assay. In kind it is ADME, cell-based. The note with it: oe33, 0.5 h. In a few lines:
as §3

Data set [11] is described as follows: Drug uptake in human OE33 cells assessed as increase in fluorescence intensity at 1.25 uM measured after 15 mins by microscopic method. In kind it is ADME, cell-based. The note with it: oe33, 0.25 h. The method in brief: as §3
The nature of data set [12]: Drug uptake in human OE33 cells assessed as cytoplasmic retention at 1.25 uM measured after 30 mins by RFP-tagged histone H2B staining based confocal microscopy. The note with it: oe33, 30 min.
In data set [13] the target is T2, Histone deacetylase (Homo sapiens). Nature of the data set: Inhibition of HDAC in human OE33 cells assessed as increase in histone H3 acetylation at 6.5 uM incubated for 48 hrs by Western blot analysis. It is filed as cell-based. In a few lines:
as §4

For data set [14] the target is unchanged. Nature of the data set: Inhibition of HDAC in human OE19 cells assessed as increase in histone H3 acetylation at 6.5 uM incubated for 48 hrs by Western blot analysis. In kind it is cell-based. In a few lines: as §4
For data set [15] the target is unchanged. Nature of the data set: Inhibition of HDAC in human OE33 cells assessed as increase in histone H3 acetylation at 0.6 uM incubated for 48 hrs by Western blot analysis. It is filed as cell-based. In a few lines: as §4
Data set [16] has the same target. Nature of the data set: Inhibition of HDAC in human OE19 cells assessed as increase in histone H3 acetylation at 0.6 uM incubated for 48 hrs by Western blot analysis. In kind it is cell-based. In a few lines:
as §4

Active and inactive are the calls of the source. The rule behind the calls is not given here.

Sequence of Histone deacetylase 1 (Q13547 whole entry): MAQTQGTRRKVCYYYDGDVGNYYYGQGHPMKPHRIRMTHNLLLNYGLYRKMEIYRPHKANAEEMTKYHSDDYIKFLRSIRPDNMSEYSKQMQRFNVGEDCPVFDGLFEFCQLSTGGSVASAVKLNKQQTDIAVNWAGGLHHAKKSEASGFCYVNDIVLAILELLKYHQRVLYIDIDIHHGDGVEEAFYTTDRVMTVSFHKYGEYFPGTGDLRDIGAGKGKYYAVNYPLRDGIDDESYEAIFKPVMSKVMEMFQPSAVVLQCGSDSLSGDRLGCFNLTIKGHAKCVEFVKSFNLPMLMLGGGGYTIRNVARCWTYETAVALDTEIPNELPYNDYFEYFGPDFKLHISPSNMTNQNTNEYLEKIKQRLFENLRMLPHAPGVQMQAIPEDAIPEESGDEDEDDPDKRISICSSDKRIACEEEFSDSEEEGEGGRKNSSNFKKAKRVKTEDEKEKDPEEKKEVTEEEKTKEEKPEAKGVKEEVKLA

As to `O=C(CCCCCCC(=O)Nc1ccccc1)NO` [VORINOSTAT], the GI50 (commonly the concentration that inhibits growth by half) in the data set on OE19 stood at 1420 nM; in the data set on OE33 it was 1120 nM.
As to `CN(C)c1cccc2c(S(=O)(=O)N(CCCCCC(=O)NO)CC(=O)NCc3ccccc3)cccc12`, the IC50 (as a rule, the midpoint of a concentration-inhibition curve) in [1] is 46 nM; in data set [3], 87 nM; at Histone deacetylase 2, 81 nM; on Histone deacetylase 1, 34 nM. For the same molecule, the Drug uptake result in data set [2], in [4], in data set [5], in data set [7], in data set [9] and in data set [10] was “Active” each time. For the same molecule, the Drug uptake result in [11] and in [12] was “Active” throughout. The inhibition result in data set [6] and in data set [8] was “Active” throughout. The GI50 with OE19 (Homo sapiens, OE19, 72 h) came out at 925 nM; with OE33 (Homo sapiens, OE33, 72 h) it was 776 nM.
For the molecule `CN(C)c1cccc2c(S(=O)(=O)N(CC(=O)NCc3ccccc3)Cc3ccc(C(=O)NO)cc3)cccc12`, the inhibition entry in [13] and in data set [14] was “Active” in each case. Besides, the IC50 in data set [1] worked out at 132 nM; in data set [3] it was 1020 nM; at Histone deacetylase 2 it was 3500 nM; on Histone deacetylase 1, 915 nM. Further, the Drug uptake entry in data set [2], in data set [4], in data set [5], in [7], in data set [9] and in data set [10] was “Active” throughout. The Drug uptake result in data set [11] and in data set [12] was “Active” throughout. Also, the GI50 with OE19 (Homo sapiens, OE19, 72 h) worked out at 12900 nM; with OE33 (Homo sapiens, OE33, 72 h), 6230 nM.
Turning to `CN(C)c1cccc2c(S(=O)(=O)N(CC(=O)NCc3ccccc3)Cc3ccc(C(=O)Nc4ccccc4N)cc3)cccc12`, the IC50 in data set [1] was greater than 10000 nM; in data set [3], 1130 nM; on Histone deacetylase 2, 668 nM; at Histone deacetylase 1, 676 nM. For the same molecule, the Drug uptake result in data set [2], in data set [4], in [5], in data set [7], in data set [9] and in data set [10] was “Active” each time. Also, the Drug uptake result in [11] and in data set [12] was “Active” each time. The inhibition result in data set [15] and in data set [16] was “Active” each time. Moreover, the GI50 in the data set with OE19 (Homo sapiens, OE19, 72 h) turned out to be 9100 nM; with OE33 (Homo sapiens, OE33, 72 h), 4590 nM.
